Assay outcomes as filed in PubChem.
PMI act satM6P = increases human PMI activity with near-saturating mannose 6-phosphate. coupled PMI enzyme assay, resazurin fluorescence, 20 min; stronger effect = higher value; 1 = untreated enzyme, 0 = substrate-free blank. 0.34% of 190,000 active. AID 1216. activation factor at 20 µM;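 active = activation factor of 2 or more at 20 µM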
Target sequence (P34949 whole entry, looked up): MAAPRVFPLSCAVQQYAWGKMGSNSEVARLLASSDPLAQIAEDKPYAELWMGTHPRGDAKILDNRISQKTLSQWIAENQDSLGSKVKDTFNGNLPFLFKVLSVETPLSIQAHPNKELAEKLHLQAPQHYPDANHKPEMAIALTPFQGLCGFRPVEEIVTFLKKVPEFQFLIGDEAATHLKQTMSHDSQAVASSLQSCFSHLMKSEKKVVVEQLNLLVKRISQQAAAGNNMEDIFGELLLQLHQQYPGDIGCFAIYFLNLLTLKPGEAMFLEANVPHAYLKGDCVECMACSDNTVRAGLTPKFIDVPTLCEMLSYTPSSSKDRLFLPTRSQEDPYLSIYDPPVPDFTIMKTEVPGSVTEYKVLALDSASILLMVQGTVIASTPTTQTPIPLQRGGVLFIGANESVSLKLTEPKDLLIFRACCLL
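Test system: Human PMI in coupled enzyme assay | Input: 15 ng/mL PMI | Medium: HEPES-buffered pH 7.4 with magnesium and detergent | Compound: One concentration, 20 µM, in 1% DMSO | Incubation: Enzyme reaction with compound 20 min at room temperature | Detection: Diaphorase-driven resazurin-to-resorufin fluorescence, excitation 544, emission 590 nm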
PMI activator = activators of human phosphomannose isomerase. purified human PMI, coupled resazurin fluorescence, 20 min; stronger effect = higher value; 1 = vehicle control, 0 substrate-free wells. activation factor at 20 µM. 0.005% of 190,000 active. AID 1214;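 active = activation factor of 2 or more at 20 µM, relative to plate controls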
WT yeast gro inh = growth inhibition of WT yeast, mitochondrial fusion screen. inhibition, % at 10 µM. mitochondrial fusion phenotypic screen, WT strain. 2.1% of 190,000 active. AID 1362; in the data active = inhibition above about 58%; tested in S. cerevisiae
L major viab = Leishmania major promastigote growth inhibition; Leishmania major promastigotes, resazurin fluorescence viability; inhibition, % at 10 µM; 9% of 200,000 active; in the data active = inhibition above about 50%;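 also: promastigotes grown with compound for 44 hours at 28 °C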
Diaphorase act = counter-screen for diaphorase-based assays: diaphorase activators and chemical reducers; Diaphorase/resazurin coupled assay, resorufin fluorescence, 16 min; stronger effect = higher value; 1 = vehicle wells, 0 = NADH-free wells; activation factor at 20 µM; 0.005% of 190,000 active; AID 1229;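 active = diaphorase activity raised at least twofold by the compound at 20 µM; inactive = activation factor below 2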
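Material: bacterial diaphorase enzyme (C. kluyveri); amount: enzyme 0.07 U/mL final; reagent: NADH substrate 0.114 mM plus resazurin dye 0.1 mM, final; doses: single compound dose of 20 µM, 1% DMSO final; timing: 16 min enzyme reaction, ambient temperature; measured by: fluorescence of resorufin, 544 nm excitation, 590 nm emission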
Active calls of the source: *. Hits are enriched below; roughly 10% of the tested compounds scored in any of these assays.

How did COc1ccc(CCNC(C)CCc2ccc(OC)cc2)cc1 (stereo not given) do in these assays?
PMI act satM6P: 1; PMI activator: 1; WT yeast gro inh: -5; L major viab: 93*; Diaphorase act: 1.1

What do the screens show for `COc1ccc(CCNCc2ccc(OC)c(OC)c2OC)cc1`?
PMI act satM6P: 1; PMI activator: 1; WT yeast gro inh: 12; L major viab: 2; Diaphorase act: 1

What do the screens show for `CCOC(=O)C(O)(c1ccc(N(CC)S(=O)(=O)c2ccc(C)cc2)cc1)C(F)(F)F` (stereo not given)?
PMI act satM6P: 0.8; PMI activator: 0.8; WT yeast gro inh: 24; L major viab: 93*; Diaphorase act: 0.7

What do the screens show for `CC(C(=O)O)N(C(=O)c1ccccc1)c1ccc(F)c(Cl)c1` (stereo not given)?
PMI act satM6P: 1.1; PMI activator: 1.1; WT yeast gro inh: 2; L major viab: -4; Diaphorase act: 0.9

How did COc1ccc(-c2cc(C(F)(F)F)n3nc(C(=O)N4CCC5(CC4)OCCO5)cc3n2)cc1OC do in these assays?
PMI act satM6P: 0.9; PMI activator: 0.8; WT yeast gro inh: 16; L major viab: 7; Diaphorase act: 0.8

Results for Cc1ccc(O)c(C(=O)c2cc(C(=O)NCCC(C)C)c(=O)n(CCC(C)C)c2)c1 ?
PMI act satM6P: 0.9; PMI activator: 0.8; WT yeast gro inh: 15; L major viab: 82*; Diaphorase act: 0.8

Results for COC(=O)c1c(N)n(Cc2ccc(OC)cc2)c2nc3ccccc3nc12 ?
PMI act satM6P: 1; PMI activator: 0.9; WT yeast gro inh: 71*; L major viab: 52*; Diaphorase act: 0.9

How did COc1cc2c(cc1/C=C/[N+](=O)[O-])OCO2 do in these assays?
PMI act satM6P: 0.7; PMI activator: 0.9; WT yeast gro inh: 38; L major viab: 100*; Diaphorase act: 0.9

Results for COc1cc2c(cc1OC)C(C(=O)N(C)C1CCCCC1)C1CCCCN1C2=O (stereo not given) ?
PMI act satM6P: 1.1; PMI activator: 1; WT yeast gro inh: 7; L major viab: 59*; Diaphorase act: 1

Results for FC(F)(F)c1ccc(CN2CCNCC2)cc1 ?
PMI act satM6P: 1.1; PMI activator: 1.4; WT yeast gro inh: -6; L major viab: 96*; Diaphorase act: 1

What do the screens show for `CCOC(=O)C(=CNc1ccc(C(O)(C(=O)OCC)C(F)(F)F)cc1C)C(=O)OCC` (stereo not given)?
PMI act satM6P: 0.9; PMI activator: 0.9; WT yeast gro inh: 1; L major viab: 55*; Diaphorase act: 0.7

How did COc1cc2c(cc1OC)CN(c1ccc([N+](=O)[O-])c(C(F)(F)F)c1)CC2 do in these assays?
PMI act satM6P: 1; PMI activator: 0.9; WT yeast gro inh: 13; L major viab: 66*; Diaphorase act: 1

How did CCCCCP(=O)(O)c1ccccc1 do in these assays?
PMI act satM6P: 1; PMI activator: 1; WT yeast gro inh: 10; L major viab: -4; Diaphorase act: 0.9

What do the screens show for `O=C(C(=O)N1CCOCC1)c1cn(Cc2c(F)cccc2Cl)c2ccccc12`?
PMI act satM6P: 1.1; PMI activator: 0.9; WT yeast gro inh: -1; L major viab: -4; Diaphorase act: 1

What do the screens show for `COC(=O)[C@@H]1C[C@@]1(C)[C@@H](NP(=O)(c1ccccc1)c1ccccc1)c1ccccc1`?
PMI act satM6P: 1.1; PMI activator: 1.1; WT yeast gro inh: 0; L major viab: 2; Diaphorase act: 1

Results for COC(=O)C(O)(c1ccc(NC(=O)Oc2ccccc2)cc1)C(F)(F)F (stereo not given) ?
PMI act satM6P: 0.9; PMI activator: 1; WT yeast gro inh: -8; L major viab: -1; Diaphorase act: 0.8

What do the screens show for `COc1ccccc1CCNC1CCC(C(C)(C)C)CC1` (stereo not given)?
PMI act satM6P: 1; PMI activator: 1; WT yeast gro inh: 13; L major viab: 100*; Diaphorase act: 1

How did Cc1cc(C=O)c(C)n1C(C)C do in these assays?
PMI act satM6P: 1; PMI activator: 1; WT yeast gro inh: -17; L major viab: 1; Diaphorase act: 1

What do the screens show for `CCOC(=O)C(O)(c1ccc(N(CC)C(=O)COc2ccccc2)cc1)C(F)(F)F` (stereo not given)?
PMI act satM6P: 0.9; PMI activator: 0.9; WT yeast gro inh: -2; L major viab: 65*; Diaphorase act: 0.8

Results for CC1(C)C2CC=C(CN3CCC(O)CC3)C1C2 (stereo not given) ?
PMI act satM6P: 1; PMI activator: 0.9; WT yeast gro inh: -10; L major viab: 64*; Diaphorase act: 0.9
